Measurements published in ChEMBL document CHEMBL1932952, “Synthesis and biochemical analysis of 2,2,3,3,4,4,5,5,6,6,7,7-dodecafluoro-N-hydroxy-octanediamides as inhibitors of human histone deacetylases” (Bioorg Med Chem, 2012).

Experiments:
Histone deacetylase 8 = target: T1, Histone deacetylase 8 (Homo sapiens, UniProt Q9BY41); test: Inhibition of recombinant human HDAC8 using Boc-L-Lys(trifluoroacetyl)-MCA as substrate by fluorogenic enzymatic assay
T1 sequence (Q9BY41 whole entry): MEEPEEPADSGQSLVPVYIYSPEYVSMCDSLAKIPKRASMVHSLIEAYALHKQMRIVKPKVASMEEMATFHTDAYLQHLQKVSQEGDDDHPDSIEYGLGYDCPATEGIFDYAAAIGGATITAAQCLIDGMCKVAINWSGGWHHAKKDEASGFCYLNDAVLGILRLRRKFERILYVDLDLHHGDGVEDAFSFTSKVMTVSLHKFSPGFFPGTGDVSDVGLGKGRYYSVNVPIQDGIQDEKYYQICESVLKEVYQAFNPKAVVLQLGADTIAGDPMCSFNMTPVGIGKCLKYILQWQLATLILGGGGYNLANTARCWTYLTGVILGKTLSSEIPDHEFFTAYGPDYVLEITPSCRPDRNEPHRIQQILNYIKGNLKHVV

Histone deacetylase [1] = test: Inhibition of HDAC in human K562 cells using Boc-L-Lys(acetyl)-MCA as substrate by fluorogenic cellular assay; type: cell-based
Method in brief: (§1)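 K562 cells were grown in RPMI with 10% FCS, L-glutamine and gentamycin, then pelleted. Lysis in 50 mM Tris–HCl pH 8.5, 1 M NaCl, 1 mM MgCl₂, Triton X-100 (up to 5× pellet volume), 2 h at 37 °C. The diluted lysate replaces recombinant enzyme in the two-step fluorogenic trypsin-coupled assay with substrate at 20 µM final. Read-out is AMC fluorescence (ex 390, em 460 nm), giving IC50.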

Histone deacetylase [2] = test: Inhibition of HDAC in human K562 cells using Boc-L-Lys(trifluoroacetyl)-MCA as substrate by fluorogenic cellular assay; type: cell-based; method in brief: as §1
[3] = target: T2, Protein deacetylase HDAC6 (Homo sapiens, UniProt Q9UBN7); test: Inhibition of recombinant human HDAC6 using Boc-L-Lys(acetyl)-MCA as substrate by fluorogenic enzymatic assay
T2 sequence (Q9UBN7 whole entry): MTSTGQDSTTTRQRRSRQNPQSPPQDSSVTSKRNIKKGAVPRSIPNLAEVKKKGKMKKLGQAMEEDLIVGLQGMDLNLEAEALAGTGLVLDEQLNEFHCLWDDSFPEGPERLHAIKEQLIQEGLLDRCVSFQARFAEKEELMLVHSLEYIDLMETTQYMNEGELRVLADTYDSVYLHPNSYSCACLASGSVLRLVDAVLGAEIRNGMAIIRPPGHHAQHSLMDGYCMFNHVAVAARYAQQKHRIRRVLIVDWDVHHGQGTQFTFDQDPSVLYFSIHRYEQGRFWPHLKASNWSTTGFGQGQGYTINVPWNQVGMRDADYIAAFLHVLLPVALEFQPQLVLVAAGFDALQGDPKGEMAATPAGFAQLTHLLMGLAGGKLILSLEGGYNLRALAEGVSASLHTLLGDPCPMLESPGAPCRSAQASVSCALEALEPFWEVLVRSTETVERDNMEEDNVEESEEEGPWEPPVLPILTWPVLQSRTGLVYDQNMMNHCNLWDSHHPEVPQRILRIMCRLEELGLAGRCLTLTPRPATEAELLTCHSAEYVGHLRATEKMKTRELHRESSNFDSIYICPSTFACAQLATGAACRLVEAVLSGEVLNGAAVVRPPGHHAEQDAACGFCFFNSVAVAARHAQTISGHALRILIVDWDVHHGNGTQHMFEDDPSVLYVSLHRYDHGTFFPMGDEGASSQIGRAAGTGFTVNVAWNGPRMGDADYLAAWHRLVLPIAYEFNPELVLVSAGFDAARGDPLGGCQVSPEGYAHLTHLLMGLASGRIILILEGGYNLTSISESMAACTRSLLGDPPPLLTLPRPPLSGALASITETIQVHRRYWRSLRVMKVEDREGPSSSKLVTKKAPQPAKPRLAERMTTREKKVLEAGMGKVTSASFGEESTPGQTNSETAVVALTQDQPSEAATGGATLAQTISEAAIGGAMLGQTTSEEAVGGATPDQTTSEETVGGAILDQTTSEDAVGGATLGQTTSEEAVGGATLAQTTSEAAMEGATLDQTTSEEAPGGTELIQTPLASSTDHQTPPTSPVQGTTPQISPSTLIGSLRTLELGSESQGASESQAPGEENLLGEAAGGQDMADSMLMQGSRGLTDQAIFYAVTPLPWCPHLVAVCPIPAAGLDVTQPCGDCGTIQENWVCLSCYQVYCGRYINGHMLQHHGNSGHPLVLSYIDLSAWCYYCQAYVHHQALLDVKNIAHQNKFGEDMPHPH

Histone deacetylase 7 = target: T3, Histone deacetylase 7 (Homo sapiens, UniProt Q8WUI4); test: Inhibition of recombinant human HDAC7 using Boc-L-Lys(trifluoroacetyl)-MCA as substrate by fluorogenic enzymatic assay
T3 sequence (Q8WUI4 whole entry): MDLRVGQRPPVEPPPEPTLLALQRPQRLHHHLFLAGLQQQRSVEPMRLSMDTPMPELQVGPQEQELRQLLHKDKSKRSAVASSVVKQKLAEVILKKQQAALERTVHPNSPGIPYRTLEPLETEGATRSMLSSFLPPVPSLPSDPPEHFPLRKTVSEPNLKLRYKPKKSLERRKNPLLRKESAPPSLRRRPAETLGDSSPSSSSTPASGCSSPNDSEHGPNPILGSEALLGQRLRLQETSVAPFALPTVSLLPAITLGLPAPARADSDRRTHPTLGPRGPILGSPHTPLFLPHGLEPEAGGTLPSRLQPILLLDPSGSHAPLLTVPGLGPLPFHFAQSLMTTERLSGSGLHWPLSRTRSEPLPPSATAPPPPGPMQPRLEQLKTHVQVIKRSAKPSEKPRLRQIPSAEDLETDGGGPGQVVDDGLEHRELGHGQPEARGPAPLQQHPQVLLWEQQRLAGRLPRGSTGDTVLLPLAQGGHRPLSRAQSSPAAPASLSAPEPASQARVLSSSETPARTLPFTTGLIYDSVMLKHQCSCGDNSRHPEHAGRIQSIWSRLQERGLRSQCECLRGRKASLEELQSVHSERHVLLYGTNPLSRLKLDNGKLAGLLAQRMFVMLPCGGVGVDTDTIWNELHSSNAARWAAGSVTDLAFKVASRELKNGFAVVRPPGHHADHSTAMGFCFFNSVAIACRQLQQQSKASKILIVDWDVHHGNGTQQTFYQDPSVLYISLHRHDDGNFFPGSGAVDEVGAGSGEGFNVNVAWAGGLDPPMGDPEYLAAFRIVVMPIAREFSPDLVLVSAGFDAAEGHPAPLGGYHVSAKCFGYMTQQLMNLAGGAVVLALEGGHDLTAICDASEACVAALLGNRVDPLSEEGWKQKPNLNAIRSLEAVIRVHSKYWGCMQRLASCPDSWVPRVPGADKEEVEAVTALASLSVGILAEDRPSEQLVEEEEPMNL

[4] = target: T4, Histone deacetylase-like amidohydrolase (Alcaligenes sp. (strain DSM 11172) (Bordetella sp. (strain FB188)), UniProt Q70I53); test: Inhibition of Bordetella FB188 HDAH using Boc-L-Lys(acetyl)-MCA as substrate by fluorogenic enzymatic assay
T4 sequence (Q70I53 whole entry): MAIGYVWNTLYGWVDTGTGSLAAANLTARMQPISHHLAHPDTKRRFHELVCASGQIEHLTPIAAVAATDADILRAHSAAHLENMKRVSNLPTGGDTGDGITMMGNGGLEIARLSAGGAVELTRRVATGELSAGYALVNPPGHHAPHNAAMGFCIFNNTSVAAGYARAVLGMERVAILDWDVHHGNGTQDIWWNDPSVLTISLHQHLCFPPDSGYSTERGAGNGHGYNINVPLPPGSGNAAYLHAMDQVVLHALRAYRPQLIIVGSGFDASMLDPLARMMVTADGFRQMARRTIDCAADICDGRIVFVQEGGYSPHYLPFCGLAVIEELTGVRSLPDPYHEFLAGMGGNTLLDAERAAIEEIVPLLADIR

Histone deacetylase 1 = Histone deacetylase 1 (Homo sapiens, UniProt Q13547); test: Inhibition of recombinant human HDAC1 using Boc-L-Lys(acetyl)-MCA as substrate by fluorogenic enzymatic assay
Histone deacetylase 1, sequence (Q13547 whole entry): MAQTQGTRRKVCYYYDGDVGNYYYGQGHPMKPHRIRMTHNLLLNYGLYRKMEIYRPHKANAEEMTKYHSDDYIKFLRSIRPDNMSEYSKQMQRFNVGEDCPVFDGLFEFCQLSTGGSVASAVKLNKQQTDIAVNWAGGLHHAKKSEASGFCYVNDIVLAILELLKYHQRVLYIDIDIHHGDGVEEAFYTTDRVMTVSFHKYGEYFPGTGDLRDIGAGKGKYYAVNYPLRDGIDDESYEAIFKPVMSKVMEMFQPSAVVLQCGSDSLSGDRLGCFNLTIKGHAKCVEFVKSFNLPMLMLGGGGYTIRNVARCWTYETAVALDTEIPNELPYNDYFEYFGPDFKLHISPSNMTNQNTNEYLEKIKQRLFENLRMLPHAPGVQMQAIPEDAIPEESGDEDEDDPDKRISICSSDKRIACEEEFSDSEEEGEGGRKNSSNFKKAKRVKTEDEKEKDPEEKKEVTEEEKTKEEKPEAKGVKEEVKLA

CCc1cccc(NC(=O)C(F)(F)C(F)(F)C(F)(F)C(F)(F)C(F)(F)C(F)(F)C(=O)NO)c1
Kd (Histone deacetylase 8): 13 µM | IC50 (Histone deacetylase [1]): > 50 µM | IC50 (Histone deacetylase [2]): 42 µM | Kd [3]: 1.3 µM | Kd (Histone deacetylase 7): 3 µM | Kd [4]: 0.19 µM | Kd (Histone deacetylase 1): 16 µM

O=C(NO)C(F)(F)C(F)(F)C(F)(F)C(F)(F)C(F)(F)C(F)(F)C(=O)Nc1cccc(-c2ccccc2)c1
Kd (Histone deacetylase 8): 60 µM | Kd [3]: 15 µM | Kd (Histone deacetylase 7): 14 µM | Kd [4]: 0.45 µM | Kd (Histone deacetylase 1): 30 µM

Cc1ccc(NC(=O)C(F)(F)C(F)(F)C(F)(F)C(F)(F)C(F)(F)C(F)(F)C(=O)NO)cc1C
Kd (Histone deacetylase 8): 14 µM | IC50 (Histone deacetylase [1]): > 50 µM | IC50 (Histone deacetylase [2]): > 50 µM | Kd [3]: 24 µM | Kd (Histone deacetylase 7): 3.3 µM | Kd [4]: 0.26 µM | Kd (Histone deacetylase 1): 24 µM

CC(=O)Nc1ccc(NC(=O)C(F)(F)C(F)(F)C(F)(F)C(F)(F)C(F)(F)C(F)(F)C(=O)NO)cc1
Kd (Histone deacetylase 8): 36 µM | IC50 (Histone deacetylase [1]): > 50 µM | IC50 (Histone deacetylase [2]): > 50 µM | Kd [3]: 9.2 µM | Kd (Histone deacetylase 7): 13 µM | Kd [4]: 1.3 µM | Kd (Histone deacetylase 1): 18 µM

O=C(NO)C(F)(F)C(F)(F)C(F)(F)C(F)(F)C(F)(F)C(F)(F)C(=O)Nc1ccc(-c2cnnn2-c2ccccc2)cc1
Kd (Histone deacetylase 8): > 100 µM | Kd [3]: 47 µM | Kd (Histone deacetylase 7): 12 µM | Kd [4]: 4.5 µM | Kd (Histone deacetylase 1): 66 µM

O=C(NO)C(F)(F)C(F)(F)C(F)(F)C(F)(F)C(F)(F)C(F)(F)C(=O)Nc1ccccc1-c1ccccc1
Kd (Histone deacetylase 8): 5.3 µM | IC50 (Histone deacetylase [1]): > 50 µM | IC50 (Histone deacetylase [2]): > 50 µM | Kd [3]: 9.2 µM | Kd (Histone deacetylase 7): 14 µM | Kd [4]: 0.86 µM | Kd (Histone deacetylase 1): 49 µM

O=C(NO)C(F)(F)C(F)(F)C(F)(F)C(F)(F)C(F)(F)C(F)(F)C(=O)Nc1cccc2ccccc12
Kd (Histone deacetylase 8): 19 µM | Kd [3]: 32 µM | Kd (Histone deacetylase 7): 20 µM | Kd [4]: 0.37 µM | Kd (Histone deacetylase 1): 29 µM

O=C(NO)C(F)(F)C(F)(F)C(F)(F)C(F)(F)C(F)(F)C(F)(F)C(=O)Nc1ccc(Cl)cc1
Kd (Histone deacetylase 8): 35 µM | Kd [3]: 23 µM | Kd (Histone deacetylase 7): 19 µM | Kd [4]: 0.21 µM | Kd (Histone deacetylase 1): 12 µM

O=C(NO)C(F)(F)C(F)(F)C(F)(F)C(F)(F)C(F)(F)C(F)(F)C(=O)Nc1ccc(-c2ccccc2)cc1
Kd (Histone deacetylase 8): 57 µM | Kd [3]: 49 µM | Kd (Histone deacetylase 7): 14 µM | Kd [4]: 8.8 µM | Kd (Histone deacetylase 1): 31 µM

O=C(NO)C(F)(F)C(F)(F)C(F)(F)C(F)(F)C(F)(F)C(F)(F)C(=O)Nc1ccc2cc3ccccc3cc2c1
Kd (Histone deacetylase 8): 60 µM | Kd [3]: 11 µM | Kd (Histone deacetylase 7): 38 µM | Kd [4]: 9.1 µM | Kd (Histone deacetylase 1): 65 µM

O=C(NO)C(F)(F)C(F)(F)C(F)(F)C(F)(F)C(F)(F)C(F)(F)C(=O)Nc1ccc(-c2cn(-c3ccccc3)nn2)cc1
Kd (Histone deacetylase 8): > 100 µM | Kd [3]: 8.2 µM | Kd (Histone deacetylase 7): 30 µM | Kd [4]: 7 µM | Kd (Histone deacetylase 1): > 100 µM

O=C(NO)C(F)(F)C(F)(F)C(F)(F)C(F)(F)C(F)(F)C(F)(F)C(=O)Nc1cc2ccccc2c2ccccc12
Kd (Histone deacetylase 8): 5.3 µM | Kd [3]: 10 µM | Kd (Histone deacetylase 7): 11 µM | Kd [4]: 0.29 µM | Kd (Histone deacetylase 1): 18 µM

O=C(NO)C(F)(F)C(F)(F)C(F)(F)C(F)(F)C(F)(F)C(F)(F)C(=O)Nc1ccc2ccc3cccc4ccc1c2c34
Kd (Histone deacetylase 8): 47 µM | Kd [3]: 17 µM | Kd (Histone deacetylase 7): 75 µM | Kd [4]: 0.6 µM | Kd (Histone deacetylase 1): 22 µM

O=C(Nc1ccccc1)C(F)(F)C(F)(F)C(F)(F)C(F)(F)C(F)(F)C(F)(F)C(=O)Nc1ccccc1
Kd (Histone deacetylase 8): > 100 µM | Kd [3]: > 100 µM | Kd (Histone deacetylase 7): > 100 µM | Kd [4]: 27 µM | Kd (Histone deacetylase 1): > 100 µM

N#Cc1ccc(NC(=O)C(F)(F)C(F)(F)C(F)(F)C(F)(F)C(F)(F)C(F)(F)C(=O)NO)cc1
Kd (Histone deacetylase 8): 35 µM | Kd [3]: 71 µM | Kd (Histone deacetylase 7): 32 µM | Kd [4]: 0.23 µM | Kd (Histone deacetylase 1): 18 µM

Cc1ccc(NC(=O)C(F)(F)C(F)(F)C(F)(F)C(F)(F)C(F)(F)C(F)(F)C(=O)NO)cc1
Kd (Histone deacetylase 8): 34 µM | Kd [3]: > 100 µM | Kd (Histone deacetylase 7): 52 µM | Kd [4]: 0.27 µM | Kd (Histone deacetylase 1): 14 µM
